Publication PMC11564562 (Scientific Reports, 2024)

Experiments:
[1] = system: MCF-7 breast cancer cells; experiment: MTT cytotoxicity assay, MCF-7; type: cell-based; conditions: Homo sapiens, MCF7, 72 h, read-out: IC50 cytotoxicity against MCF-7 cells
In short: (§1)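 MTT assay: cells cultured at 37 °C in 5% CO2 with 10% FBS and penicillin/streptomycin, HeLa in DMEM and MCF-7 in RPMI 1640. Seeded at 5,000 cells/well and left to adhere 24 h, then exposed 72 h to 0.1, 1, 10 and 100 µM test compound, diluted from 10 mM DMSO stocks in medium. MTT (5 mg/mL) added for 3 h, formazan dissolved in DMSO, absorbance read. Blank-corrected % survival taken relative to untreated cells; IC50 calculated; mean ± SD, n = 3; doxorubicin as positive control.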

[2] = system: HeLa cells; experiment: MTT cytotoxicity assay, HeLa; type: cell-based; conditions: Homo sapiens, 72 h, read-out: IC50 cytotoxicity against HeLa cells
In short: as §1

[3] = system: Hsp90 protein level in MCF-7 cells; experiment: Hsp90 protein level assay; type: cell-based, human; conditions: 10 µM, control (untreated) cells 5.54 ng/mL
In short: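 Sandwich ELISA kit quantifying intracellular Hsp90 in MCF-7 cells against untreated cells. Standards and samples incubated 2 h at 37 °C, then biotinylated antibody 1 h at 37 °C, three washes, HRP-avidin 1 h at 37 °C, washes, TMB 15–30 min at 37 °C. Stop solution added and absorbance read at 450 nm. Experiment run in triplicate (n = 3); significance set at p < 0.05.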

Structure (SMILES)	IC50 [1] [µM]	IC50 [2] [µM]	Hsp90 protein level after treatment [3] [ng/mL]
C=CCNC1=C2C[C@@H](C)C[C@H](OC)[C@H](O)[C@@H](C)/C=C(\C)[C@H](OC(N)=O)[C@@H](OC)/C=C\C=C(/C)C(=O)NC(=CC1=O)C2=O [17-AAG, Tanespimycin, reference compound]	0.1	–	–
COc1ccc(-c2noc(N)c2C#N)c(OC)c1 [compound 1, 5-amino-(2,4-dimethoxyphenyl) isoxazole-4-carbonitrile]	0.31	7.91	4.85
COc1ccc(-c2noc(NC(=O)c3ccccc3)c2C#N)c(OC)c1 [compound 2, N-(4-cyano-3(2,4-dimethoxyphenyl)isoxazol-5-yl) benzamide]	≥ 100	> 100	–
COc1ccc(-c2noc(NC(=O)c3ccc(Cl)cc3)c2C#N)c(OC)c1 [compound 3, N-(4-cyano-3-(2,4-dimethoxyphenyl)isoxazol-5-yl)-4-chlorobenzamide]	68.3	3.61	–
COc1ccc(-c2noc(NC(=O)c3ccc(C(F)(F)F)cc3)c2C#N)c(OC)c1 [compound 4, N-(4-cyano-3-(2,4-dimethoxyphenyl)isoxazol-5-yl)-4-(trifluoromethyl)benzamide]	50.6	19.4	2.81
COc1ccc(-c2noc(NC(=O)c3ccc(F)cc3)c2C#N)c(OC)c1 [compound 8, N-(4-cyano-3(2,4-dimethoxyphenyl)isoxazol-5-yl)-4-fluorobenzamide]	54.1	31.9	–
